For assay [1], the system named is Trichophyton benhamiae. Put plainly: In vitro antifungal activity against Trichophyton asteroides. The format is functional, tricophyton asteroides. Summed up:
(§1)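 Clinical isolates kept on Sabouraud's dextrose agar at 28 °C. Inocula at 1 × 10^5 CFU/mL: C. albicans yeast cells grown 48 h in Sabouraud's dextrose broth; A. fumigatus and T. asteroides conidia grown 14 days in that broth with 0.1% Tween 80. Microtiter twofold dilution in Sabouraud's dextrose broth, 100 to […] µg/mL, methanol ≤2%. Sealed, 37 °C, 48 h. MIC is the lowest concentration without visible growth.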

For assay [2], the system named is Aspergillus fumigatus. Put plainly: In vitro antifungal activity against Aspergillus fumigatus. The format is functional. Summed up:
as §1

Assay [3] relates to Candida albicans. Put plainly: In vitro antifungal activity against Candida albicans. In kind it is functional. In a few lines: as §1

Values after ≈ are worked out from the molar mass of the structure shown. Bounds are passed on as bounds.

Regarding `C[C@@H]1[C@H](O)[C@@H](C)/C=C/C=C/C=C/C=C/C=C/C=C/C=C/[C@H](O[C@@H]2O[C@H](C)[C@@H](O)[C@H](N)[C@@H]2O)C[C@@H]2O[C@](O)(C[C@@H](O)C[C@@H](O)[C@H](O)CC[C@@H](O)C[C@@H](O)CC(=O)O[C@H]1C)C[C@H](O)[C@H]2C(=O)O` [AMPHOTERICIN B], the figures for the MIC in assay [1], in assay [2] and in assay [3] were 3.1 µg/mL (≈ 3.35 µM), 3.1 µg/mL (≈ 3.35 µM) and 1.6 µg/mL (≈ 1.73 µM), respectively.

On to `Clc1ccccc1C(c1ccccc1)(c1ccccc1)n1ccnc1` [CLOTRIMAZOLE], for which the MIC (in general, the lowest concentration found to suppress growth) is less than 0.1 µg/mL in assay [1], 3.1 µg/mL (≈ 8.99 µM) in assay [2] and 3.1 µg/mL (≈ 8.99 µM) in assay [3].
